PAX8 reporter = inhibitors of PAX8 transcriptional activity in RMG-I cells | inhibition, % at 12.6 µM | RMG-I TPO-luciferase reporter, SteadyGlo, 24 h | hit rate 1.2% among 360,000;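 active = mean replicate inhibition at least 60% with every replicate also reaching 60%; inconclusive = only one of the two criteria is met; inactive = mean below 60% and not all replicates reaching 60%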;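 note: luciferase light reporting Pax8 driven TPO promoter activity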
Arrestin-AP2 inh = human beta-arrestin and AP2 interaction inhibition; FITC-arrestin peptide / GST-AP2 beads, flow cytometry; AP2 beta2 appendage carries R879A mutation; inhibition, % at 10 µM; hit rate 0.31% among 340,000; AID 504490;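 active = inhibition above a set limit, near 3 SD of compounds lacking own fluorescence, cut at about 54% in these data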
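System: GST-tagged AP2 beta2-adaptin appendage (R879A) on 4 µm glutathione beads / Reagent: FITC-arrestin peptide, 50 nM / Detection: HyperCyt-sampled flow cytometry, FL1 channel, ex 488/em 535 nm / Timing: 12 min plus 1 h, RT / Buffer or medium: PBS plus Tween 20 (0.05%) and BSA (0.1%)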
Env fusion inh = inhibitors of HIV Env-mediated cell fusion; HeLa-JRFL Env/CEM21 cell fusion, luciferase; inhibition, % at 12.3 µM; hit rate 1.1% among 360,000;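 active = mean replicate inhibition score of at least 50 and every replicate individually at or above 50; inconclusive = only one of the two criteria met; inactive = mean below 50 and not all replicates reaching 50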
PfHsp90 set2 = inhibits growth of yeast expressing Plasmodium falciparum Hsp90; S. cerevisiae expressing PfHsp90, BacTiter-Glo ATP, 48 h; yeast lacking PDR1 and PDR3 efflux regulators; inhibition, % at 9.4 µM; hit rate 0.32% among 310,000; AID 504621;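 active = every replicate shows inhibition above about 80%, whatever the replicate mean, limit read from the data; inconclusive = mean inhibition reaches the set limit but some replicate falls short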
Glyco luc inh = blocks N-linked glycosylation in D54 reporter cells; D54 ERlucT glycosylation luciferase reporter, 24 h; percent of 100 nM tunicamycin response; reporter increase, % at 12.5 µM; hit rate 0.23% among 360,000;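 active = mean luciferase reporter signal, scaled so untreated is 0 and the glycosylation-blocking control 100, at or above a set limit in every replicate; inconclusive = mean reaches the limit but not every replicate does; inactive = mean below the limit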;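 note: luciferase carries N-glycosylation sites so blocking glycosylation raises the light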
Rtt109 HAT inh = inhibitors of Candida albicans Rtt109/Vps75 histone acetyltransferase; Q5AAJ8; purified Rtt109/Vps75, ThioGlo CoA-SH fluorescence, 4 h; hit rate 0.16% among 330,000; inhibition, % at 34.9 µM;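 active = inhibition of at least 50% in every replicate; inconclusive = best replicate reaches 50% inhibition but some replicates fall short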
Target sequence (Q5AAJ8 whole entry, looked up): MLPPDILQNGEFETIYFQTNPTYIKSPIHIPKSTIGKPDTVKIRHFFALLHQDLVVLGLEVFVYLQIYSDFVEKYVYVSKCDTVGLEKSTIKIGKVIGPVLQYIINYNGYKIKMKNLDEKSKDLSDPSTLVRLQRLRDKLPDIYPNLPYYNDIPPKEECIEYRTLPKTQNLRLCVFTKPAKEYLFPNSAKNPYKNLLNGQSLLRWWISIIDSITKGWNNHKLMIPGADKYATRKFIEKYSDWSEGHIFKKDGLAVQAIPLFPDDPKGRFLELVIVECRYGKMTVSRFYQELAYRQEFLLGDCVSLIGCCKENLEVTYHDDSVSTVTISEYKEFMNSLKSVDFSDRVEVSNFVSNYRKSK
Hits are given with their value; n = inactive; u = inconclusive; x = not tested or not shown; ! = a repeat was not active; [ ] = dose if it differs, or a comment. Hits are enriched below; roughly 2.3% of the tested compounds scored in any of these assays.

SMILES	PAX8 reporter	Arrestin-AP2 inh	Env fusion inh	PfHsp90 set2	Glyco luc inh	Rtt109 HAT inh
C=CCSC(=C(C#N)C#N)c1cc2c([nH]1)CCCC2	x	n	x	n	40.4	n
O=C(O)C[C@@H]1C[C@@H]2c3cc(NC(=O)C4CCOCC4)ccc3O[C@@H]2[C@H](CO)O1	n	x	x	x	x	x
c1ccc(CNc2ncnc3sccc23)cc1	n	n	n	n	n	n
Cc1ccc(C)c(CNc2ccc(S(=O)(=O)N3CCCCC3)cc2)c1	n	n	76	n	n	n
C=CCOc1ccc(/C(O)=C2\C(=O)C(=O)N(CCOC)C2c2cccnc2)cc1 (stereo not drawn)	x	n	n	n	n	60
Nc1ccc2c(c1)C(=NO)c1cc([N+](=O)[O-])ccc1-2	n	n	n	n	n	n
CCOc1ccc(Nc2cc(C)nc(-n3nc(C)cc3C)n2)cc1	68	n	n	n	n	n
CCOC(=O)C1=C(COC(=O)Cc2ccccc2[N+](=O)[O-])NC(=O)NC1C (stereo not drawn)	n	x	n	x	n	x
O=C(Nc1ccccc1)N1CCCCN2[C@@H](CO)[C@H](c3ccc(C#Cc4cccnc4)cc3)[C@@H]2C1	n	x	x	x	x	x
CSc1sc(-c2ccnc(SCC(=O)C(C)(C)C)n2)c2c1C(=O)CC(C)(C)C2	n	n	65	n	n	n
CO[C@@H]1CN(C)C(=O)c2cc(NS(=O)(=O)c3cn(C)cn3)ccc2OC[C@@H](C)N(Cc2ccc(C(F)(F)F)cc2)C[C@H]1C	n	x	88[16.7 µM]	x	x	x
CCn1c2ccccc2c2cc(NC(=O)CSc3nnc(-c4ccc(OC)c(OC)c4)n3N)ccc21	n	n	n	n	n	n
COc1ccc(/C=N/NC(=O)c2[nH]c3ccc(Br)cc3c2-c2ccccc2)c(C(=O)O)c1OC	n	n	n	n	n	n
O=C1CC(N2CCCCCC2)C(=O)N1c1ccc2c(c1)OCO2 (stereo not drawn)	x	n	x	121	n	n
O=C1[C@H](Cc2ccccc2)NCCCC[C@H](c2ccco2)N1Cc1ccccc1	n	n	74	n	n	n
C[C@@H]1CN([C@@H](C)CO)C(=O)Cc2cc(NC(=O)CCC(F)(F)F)ccc2O[C@H]1CN(C)Cc1ccc(-c2ccccc2)cc1	100	x	n	x	x	x
Cn1cnc([N+](=O)[O-])c1S(=O)(=O)Nc1ccccc1	n	n	n	x	n	n
CCOc1ccc2nc(Cl)c(/C=C/C(=O)c3ccco3)cc2c1	n	n	n	x	n	n
Nc1ccccc1Sc1nc2ccccc2[nH]1	n	n	n	n	n	101
Cc1noc(C)c1S(=O)(=O)Nc1ccc2c(c1)C(=O)N([C@@H](C)CO)C[C@H](C)[C@@H](CN(C)Cc1ccc(C(F)(F)F)cc1)OCCCC[C@@H](C)O2	72	x	n	x	x	x
O=[N+]([O-])c1ccc2c(c1)-c1ccccc1C2=NO	n	n	n	105	n	n
CC(C)NC(=O)N(C)C[C@@H]1Oc2ccc(NC(=O)C3CC3)cc2CC(=O)N([C@H](C)CO)C[C@H]1C	n	x	62[16.7 µM]	x	x	x
C/C=C/c1cnc2c(c1)C(=O)N([C@H](C)CO)C[C@@H](C)[C@@H](CN(C)S(=O)(=O)c1cn(C)cn1)O2	n	x	x	x	x	x
CN(C)CCNC(=O)c1coc(=O)c(Br)c1	x	x	x	n	n	n
CCCN(C)C[C@H]1Oc2ncc(-c3cccc(C#N)c3)cc2C(=O)N([C@H](C)CO)C[C@@H]1C	x	x	n	x	x	x
SMILES	PAX8 reporter	Arrestin-AP2 inh	Env fusion inh	PfHsp90 set2	Glyco luc inh	Rtt109 HAT inh
COc1ccc(S(=O)(=O)NNC(=O)C23CC4CC(CC(C4)C2)C3)cc1[N+](=O)[O-]	n	n	76	n	n	n
CCOc1ccc(S(=O)(=O)NCc2ccncc2)cc1	x	n	85	n	n	n
Cc1cc(C)nc(NC2=NCC(=O)N2c2ccccc2)n1	n	n	n	n	n	n
C[C@@H]1CN([C@@H](C)CO)S(=O)(=O)c2ccc(-c3cccnc3)cc2O[C@@H]1CN(C)C(=O)C1CCC1	x	x	n	x	x	x
Cc1ccccc1-c1ccc2c(c1)O[C@H](CN(C)C(=O)Nc1ccc(F)cc1)[C@H](C)CN([C@@H](C)CO)S2(=O)=O	n	x	n	x	x	x
O=C(N/N=C/c1c(-c2ccccc2)[nH]c2ccccc12)c1cccnc1	n	n	n	n	u	n
COc1ccc(NC(=O)c2ccc(Cl)c(S(=O)(=O)N3CC(C)OC(C)C3)c2)cn1 (stereo not drawn)	n	n	x	n	n	n
CCCCCCN(C(=O)CCCN1C(=O)NC(c2ccc(-c3ccccc3)cc2)C(C(=O)OCc2ccccc2)=C1C)C(C)C(=O)NCCCC (stereo not drawn)	99	n	n	n	n	n
COc1ccccc1-c1ccc2c(c1)C(C)(Cc1ccc(F)c(Cl)c1)C(=O)N2 (stereo not drawn)	n	x	96	x	n	x
Cc1cc(/C=N/Nc2ncnc(N)c2[N+](=O)[O-])c(C)n1-c1ccccc1	62.0	n	55.2	n	n	n
COc1cccc(C#Cc2ccc3c(c2)O[C@@H](CN(C)C(=O)c2ccccn2)[C@H](C)CN([C@@H](C)CO)S3(=O)=O)c1	73	x	n	x	x	x
COc1ccc(S(=O)(=O)N(C)C[C@@H]2Oc3c(NC(=O)C4CCCCC4)cccc3C(=O)N([C@H](C)CO)C[C@@H]2C)cc1	n	x	x	x	x	x
CO[C@H]1CN(C)C(=O)c2cc(C#N)ccc2OCC[C@H]2CC[C@@H](OC)[C@@H](CN(C)C(=O)[C@@H]1C)O2	n	x	n	x	x	x
O=C(N/N=C/C=C/c1ccccc1[N+](=O)[O-])c1cccs1	n	n	n	n	n	n
C[C@@H]1CN([C@H](C)CO)S(=O)(=O)c2ccc(-c3cccnc3)cc2O[C@@H]1CN(C)CC1CC1	x	x	n	x	x	x
O=C(NCC(=O)N(c1ccccc1)C(C(=O)NC1CCCCC1)c1cccnc1)c1cccs1 (stereo not drawn)	n	n	56	n	n	n
CCNC(=O)[C@@H]1[C@@H](CO)[C@@H]2Cn3c(ccc(-c4cccc(F)c4)c3=O)[C@@H]2N1Cc1nccs1	n	x	x	x	x	x
C[C@H]1CCCCO[C@@H](CN(C)Cc2ccccc2)[C@@H](C)CN([C@@H](C)CO)C(=O)c2cc(NS(=O)(=O)c3ccccc3)ccc2O1	n	x	n	x	x	x
CCCCCCSc1cccc(-c2nc3ccc(Cl)cn3c2NCc2ccccc2)c1	n	n	72!	n	n	n
CC1=C/C(=C(/c2ccc(O)c(C)c2)c2ccccc2S(=O)(=O)O)C=CC1=O	n	n	n	n	n	n
C[C@H]1CN([C@@H](C)CO)C(=O)Cc2cc(N(C)C)ccc2O[C@H]1CN(C)Cc1ccc(Cl)c(Cl)c1	n	x	58[16.7 µM]	x	x	x

Assay outcomes: PubChem, several laboratories
